An excerpt weighted towards active compounds, which were near 1.8% of everything screened.
GalR3 antag = blocks the human galanin receptor 3 | HEK293 GalR3-CNG cAMP membrane potential fluorescence; galR3 body fused to GalR1 C-terminus | inhibition, % at 3 µM | 360,000 tested, 0.44% active | AID 651719;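 active means inhibition above the screen-wide average plus 3 SD, cut at about 13% in these data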;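 further: forskolin and galanin both at EC90 stimulate the cells; cAMP rise reported by CNG channel membrane potential dye signal; 0% = forskolin plus galanin with DMSO and 100% = forskolin alone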
Target sequence (O60755 1-299 limits assumed): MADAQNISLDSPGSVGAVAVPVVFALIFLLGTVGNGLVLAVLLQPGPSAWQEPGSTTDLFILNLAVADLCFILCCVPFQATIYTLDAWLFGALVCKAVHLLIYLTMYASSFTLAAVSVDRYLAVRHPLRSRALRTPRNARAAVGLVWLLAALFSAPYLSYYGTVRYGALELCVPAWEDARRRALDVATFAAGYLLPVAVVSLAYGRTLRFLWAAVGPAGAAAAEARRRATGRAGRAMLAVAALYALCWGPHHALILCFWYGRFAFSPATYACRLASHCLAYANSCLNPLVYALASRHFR
697 NFkB inh = inhibitors of the PMA/ionomycin-induced NF-kB reporter in 697 B cells; 697 B-cell NF-kB luciferase reporter, 16 h; inhibition, % at 4 µM; 330,000 tested, 0.33% active; AID 435022; in the data active means inhibition above about 35%
NR2E3 ag-1 = NR2E3 (human) agonism. GST-NR2E3/biotin-RetCOR TR-FRET, 1536-well. inhibition of corepressor binding, % at 4.78 µM. 320,000 tested, 0.12% active;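 active means percent inhibition above the cutoff of mean plus 3 SD of all tested compounds, set per screening campaign, cut at about 20% in these data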;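 further: 0% = DMSO wells and 100% = biotin wells as full block of FRET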
Target sequence (Q9Y5X4 whole entry, looked up): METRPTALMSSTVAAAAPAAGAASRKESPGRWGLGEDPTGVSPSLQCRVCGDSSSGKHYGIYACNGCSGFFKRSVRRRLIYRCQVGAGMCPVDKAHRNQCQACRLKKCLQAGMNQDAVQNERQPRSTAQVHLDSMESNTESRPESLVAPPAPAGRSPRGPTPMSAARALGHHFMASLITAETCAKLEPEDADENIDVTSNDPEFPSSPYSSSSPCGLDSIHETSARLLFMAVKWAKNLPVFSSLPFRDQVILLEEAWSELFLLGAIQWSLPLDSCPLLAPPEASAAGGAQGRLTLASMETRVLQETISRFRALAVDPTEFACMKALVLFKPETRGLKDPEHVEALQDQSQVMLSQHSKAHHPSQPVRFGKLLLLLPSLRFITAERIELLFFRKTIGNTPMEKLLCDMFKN
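Material: NR2E3–RetCOR corepressor complex / Incubation: Compound–protein incubation for 5 h at 4 °C / Dosing: compound at 4.8 µM, single dose / Detection: time-resolved FRET / Benchmarks: high control biotin, low control 0.6% DMSO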
Jurkat NFkB inh = lowers PMA/ionomycin-induced NF-kB signal in Jurkat cells. PMA/ionomycin-induced NF-kB luciferase reporter, luminescence. inhibition, % at 4 µM. 330,000 tested, 0.53% active. AID 435003; in the data active means inhibition above about 50%
Gli-Sufu block = Gli-Sufu pathway antagonism. AID 588413. 340,000 tested, 0.74% active. Sufu-KO-LIGHT fibroblasts, Gli luciferase reporter luminescence. inhibition, % at 5 µM;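 active means inhibition above about 55%, limit read from the data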;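 further: 0% = DMSO-treated cells and 100% = wells with medium but no cells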
NR2E3 ag-2 = agonists of human NR2E3 nuclear receptor. CHO-S Gal4-NCOR/VP16-NR2E3 two-hybrid, luciferase. Q9Y5X4. inhibition of corepressor binding, % at 3.98 µM. 360,000 tested, 0.35% active. AID 602229;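 active means inhibition above the mean of all tested compounds plus 3 SD, cut at about 70% in these data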;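 further: 0% = DMSO with NR2E3 transfected cells and 100% = cells lacking NR2E3 construct; higher means lower luciferase signal from less NR2E3 corepressor binding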
697 NFkB conf = inhibitors of the PMA/ionomycin-induced NF-kB reporter in 697 B cells, retest. shares compounds with 697 NFkB inh. 697 B-cell NF-kB luciferase, 16 h. inhibition, % at 4 µM. 2,000 tested, 35% active; in the data active means inhibition mostly above about 28%, no sharp cut-off; inactive means mostly below about 22%
Gli antag conf = confirmation of Gli-SUFU pathway antagonists. shares compounds with Gli-Sufu block. Sufu-KO-LIGHT cells, Gli luciferase reporter, luminescence. inhibition, % at 5 µM. 2,500 tested, 40% active;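 active means mean inhibition at 5 µM reaching about 45%, limit read from the data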;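 further: plate controls were DMSO-treated cells for no effect and wells lacking cells for full effect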
Gli cytotox = counter-screen for Gli-SUFU antagonists: cytotoxicity. shares compounds with Gli-Sufu block. 2,500 tested, 32% active. cytotoxicity, % at 5 µM. Sufu-KO-LIGHT cells cytotoxicity, ATP luminescence;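 active means mean cytotoxicity at 5 µM above about 25%, limit read from the data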;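 further: cells exposed to compound overnight for roughly 16 to 18 hours; plate controls were DMSO wells with cells for no effect and medium without cells for full effect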
Wnt3a counter = inhibits Wnt3a reporter, counter-screen for Gli-SUFU antagonists; shares compounds with Gli-Sufu block; Wnt-LIGHT cells, Wnt3a-driven luciferase reporter, luminescence; inhibition, % at 6.25 µM; 2,500 tested, 20% active;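 active means mean inhibition above about 25%, limit read from the data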
NR2E3 ag conf = NR2E3 agonism confirmed in two-hybrid assay | shares compounds with NR2E3 ag-2 | CHO-S mammalian two-hybrid NR2E3-NCOR, luciferase luminescence | inhibition, % at 3.98 µM | 2,300 tested, 51% active | AID 624378;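 active means average inhibition above a cutoff equal to the mean inhibition of all tested compounds plus one SD, cut at about 70% in these data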;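 further: 0% = DMSO in NR2E3 cells and 100% = DMSO in cells lacking NR2E3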
VP16 counter = reduces GAL4-VP16 reporter signal in NR2E3 counterscreen; shares compounds with NR2E3 ag-2; CHO-S GAL4-VP16 luciferase reporter, luminescence; inhibition, % at 3.98 µM; 2,300 tested, 29% active; AID 624379;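 active means mean inhibition above a cutoff equal to the average over all tested compounds plus one standard deviation, cut at about 70% in these data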;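 further: luciferase from a UAS reporter driven by GAL4-VP16 transactivation; 0% = DMSO with VP16-transfected cells and 100% = DMSO with cells lacking VP16; higher means less reporter light so more repression of VP16 activity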
An asterisk follows results filed as active; · = no result given.

SMILES	GalR3 antag	697 NFkB inh	NR2E3 ag-1	Jurkat NFkB inh	Gli-Sufu block	NR2E3 ag-2	697 NFkB conf	others
CC(=O)c1c(C(C)=O)c(C)n(-c2cccc([N+](=O)[O-])c2)c1C	5	36*	-4	24	-2	-15	12
O=C(NCCNC(=O)c1ccccc1)c1ccccc1	0	-12	0	-2	0	-19	·
Cc1ccc(S(=O)(=O)N(C)C)cc1NC(=O)C(C)N(C)Cc1sccc1C (configuration not stated)	-4	-37	0	20	43	60	·	NR2E3 ag conf=37;VP16 counter=31
O=[N+]([O-])c1ccc2c(c1)/C(=N\O)c1ccccc1-2	-7	-22	1	16	-17	-22	·
O=C(Nc1ccc2nc(-c3cccs3)[nH]c2c1)c1cccs1	2	-78	3	-34	-18	-45	·
CCOC(=O)C1(CCOc2ccccc2)CCN(Cc2cccc(-n3cccn3)c2)CC1	-9	2	1	-6	52	1	·	Gli antag conf=35;Gli cytotox=8;Wnt3a counter=-62
c1ccc(CCNc2ncnc3ccccc23)cc1	93*	49*	3	37	55*	50	29*	Gli antag conf=58*;Gli cytotox=29*;Wnt3a counter=24;NR2E3 ag conf=89*;VP16 counter=70
Nc1ccc(-c2cc3ccccc3oc2=O)cc1	-11	61*	-1	-23	61*	52	48*	Gli antag conf=72*;Gli cytotox=9;Wnt3a counter=103*;NR2E3 ag conf=58;VP16 counter=51
COc1ccccc1/C=C/C=N/Nc1cccc(C(=O)O)c1	-10	-275	-1	-113	-53	-185	-39
CC(=NNC(=O)CSc1nc2ccccc2o1)c1ccco1	0	-39	·	-99	-24	-14	·
CCN1CCN(Cc2ccc(NC(=O)c3cc(NC(=O)N4CCNC4=O)cc(OC)c3)cc2C(F)(F)F)CC1	-7	13	1	11	19	-10	·
COc1ccc(CCNC(=O)C2CCN(S(=O)(=O)c3cccc4cccnc34)CC2)cc1OC	·	5	-4	-3	52	-16	·	Gli antag conf=23;Gli cytotox=0;Wnt3a counter=-17
O=S(=O)(NCCN1CCOCC1)c1ccc(Oc2ccccc2Cl)cc1	-8	-9	-2	24	-1	53	·	NR2E3 ag conf=53;VP16 counter=55
COc1ccc(/C=C2\SC(=S)N(CCCC(=O)Nc3ccc(O)cc3)C2=O)cc1	-3	69*	4	-5	39	73*	75*	NR2E3 ag conf=3;VP16 counter=61
CSCCC(NC(=O)OC(C)(C)C)C(=O)Oc1ccc2c(=O)c(-c3ccc4c(c3)OCCO4)coc2c1 (configuration not stated)	-1	-265	1	-97	-122	-102	-253
O=C1NC[C@H](c2ccccc2)OC(=O)[C@@H](Cc2ccc(F)cc2)CC/C=C/C[C@H]1CC(=O)N(CCO)Cc1ccccc1	-8	18	·	0	19	49	·	NR2E3 ag conf=37;VP16 counter=31
Cc1ccccc1-c1cccc2c3c([nH]c12)[C@@H]1C[C@H]2[C@@H](C(=O)N1CC3)[C@H](C)ON2C	-6	·	·	·	·	·	·
O=C(CSCC(=O)c1ccc([N+](=O)[O-])cc1)c1ccc([N+](=O)[O-])cc1	·	·	·	·	·	20	·
COc1cccc(NC(=O)CSc2nnc(-c3cc(C)n(-c4ccccc4)c3C)o2)c1	0	71*	-1	-6	53	22	17	Gli antag conf=69*;Gli cytotox=10;Wnt3a counter=76*
O=S1(=O)N=C(N(Cc2cccs2)c2ccc(O)cc2)c2ccccc21	-7	16	3	11	3	6	·
Cc1ccc2[nH]c(=O)c(CN(Cc3cccs3)Cc3nnnn3CC3CCCO3)cc2c1 (configuration not stated)	3	-2	2	9	54	-12	·	Gli antag conf=21;Gli cytotox=14;Wnt3a counter=-17
Cc1cc(N/C(=C\C(=O)c2ccccc2)c2ccccc2)ccc1Br	-1	·	·	·	·	·	·
Cc1cc(C)cc(NC(=O)c2nnn(Cc3cc(C)ccc3C)c2N)c1	·	38*	-8	-8	12	50	29*
O=C1CCC2S/C(=C/Nc3ccc(C(F)(F)F)cc3)C(=O)N12 (configuration not stated)	-7	81*	-3	30	58*	30	49*	Gli antag conf=60*;Gli cytotox=2;Wnt3a counter=106*
O=C(CCl)N1CCN(S(=O)(=O)c2ccc3c(c2)CCC3)CC1	-4	38*	2	4	6	-14	38*
SMILES	GalR3 antag	697 NFkB inh	NR2E3 ag-1	Jurkat NFkB inh	Gli-Sufu block	NR2E3 ag-2	697 NFkB conf	others
Cc1ccc(-c2nc(CS(=O)CC(=O)N3CCN(c4ccc(F)cc4)CC3)c(C)o2)cc1 (configuration not stated)	-8	-1	3	22	5	53	·	NR2E3 ag conf=29;VP16 counter=40
O=C(Nc1ccc(S(=O)(=O)Nc2cnc3ccccc3n2)cc1)c1cccc(OC(F)F)c1	3	4	-1	11	12	0	·
Cc1[nH]c2ccccc2c1C(=O)CN1C(=O)NC2(CC(C)CC(C)(C)C2)C1=O (configuration not stated)	-8	38*	0	16	11	20	49*
CCOC(=O)CSc1nc2sc(C)c(C)c2c(=O)[nH]1	-4	14	-3	7	4	4	·
Cc1cccc(C(=O)NNC(=S)NC(=O)c2cccs2)c1	2	-23	1	3	0	54	·	NR2E3 ag conf=46;VP16 counter=1
O=C1NC(=O)/C(=C/c2ccccc2OCc2ccccc2)S1	-4	-20	4	-8	8	51	·	NR2E3 ag conf=57;VP16 counter=45
Cc1ccc(Nc2nc(N/N=C\c3ccc4c(c3)OCO4)nc(N3CCOCC3)n2)cc1	-6	56*	-1	-28	56*	39	42*	Gli antag conf=50*;Gli cytotox=35*;Wnt3a counter=-75
CC(C)(C)c1ccc(C(=O)NC(=S)Nc2ccc(N3CCOCC3)cc2)cc1	-4	-334	1	-59	60*	12	13	Gli antag conf=52*;Gli cytotox=23;Wnt3a counter=-72
COc1ccc(-c2c3c(=O)n(C)c(=O)n(C)c3cn2-c2ccccc2O)cc1	0	9	-1	1	-9	-29	·
Cc1ccc(/C=C2\SC(=S)N(CCCC(=O)Nc3cccnc3)C2=O)cc1	·	90*	3	18	·	91*	99*	NR2E3 ag conf=42;VP16 counter=90*
CC1CN(S(=O)(=O)c2ccc(C(=O)Nc3nc(-c4cc5ccccc5o4)cs3)cc2)CC(C)O1 (configuration not stated)	-8	74*	-1	43	75*	-4	51*	Gli antag conf=79*;Gli cytotox=24;Wnt3a counter=30*

Screening results deposited in PubChem by several laboratories.
